Assay outcomes deposited in PubChem by several laboratories.
PKA kinase inh = inhibitors of human PKA kinase activity, primary screen, biochemical, ATP-depletion luminescence, Kemptide substrate; inhibition, % at 6 µM; cAMP-dependent protein kinase catalytic subunit alpha (Homo sapiens), P17612; 65,000 tested, 0.1% active; PKA Kemptide phosphorylation, Kinase-Glo ATP luminescence;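 active = inhibition above the screen-wide mean inhibition plus 3 SD, cut at about 21% in these data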
SF-1 act = activators of human SF-1, primary screen, cell-based, CHO-K1, Gal4-SF-1 LBD, luciferase luminescence; Steroidogenic factor 1 (Homo sapiens), Q13285; CHO-K1 Gal4-SF-1 LBD luciferase reporter; % increase over DMSO SF-1-specific signal; activation, % at 10 µM; 65,000 tested, 1.9% active;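 active = activation above the mean activation of all tested compounds plus 3 SD, cut at about 50% in these data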
Target sequence (Q13285 whole entry, looked up, the tested form may be a part): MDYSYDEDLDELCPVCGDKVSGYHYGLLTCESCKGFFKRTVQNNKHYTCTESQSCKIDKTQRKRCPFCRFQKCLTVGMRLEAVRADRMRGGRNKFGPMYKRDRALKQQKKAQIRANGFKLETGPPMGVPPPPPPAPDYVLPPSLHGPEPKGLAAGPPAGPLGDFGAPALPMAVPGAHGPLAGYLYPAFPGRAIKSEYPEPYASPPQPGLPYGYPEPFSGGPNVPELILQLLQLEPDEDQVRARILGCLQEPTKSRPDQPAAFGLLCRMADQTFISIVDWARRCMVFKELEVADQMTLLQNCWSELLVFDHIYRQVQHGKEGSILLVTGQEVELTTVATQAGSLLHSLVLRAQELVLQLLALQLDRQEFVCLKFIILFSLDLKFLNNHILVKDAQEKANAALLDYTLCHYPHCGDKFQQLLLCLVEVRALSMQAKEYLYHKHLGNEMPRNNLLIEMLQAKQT
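Material: Gal4–SF-1 LBD one-hybrid luciferase reporter in CHO-K1 cells | Amount: 4,000 cells per well | Compound dosing: 10 µM single point, 1% DMSO | Schedule: 20 h compound treatment, 37 °C | Measured by: SteadyLite luciferase luminescence | Evaluation: Percent activation versus DMSO | Control set: DMSO-treated SF-1-transfected cells as negative, DMSO-treated mock-transfected cells lacking SF-1 as background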
ROCK2 inh = inhibitors of human ROCK2 kinase, primary screen, biochemical, high-throughput, luminescence | inhibition, % at 6 µM | Rho-associated protein kinase 2 (Homo sapiens), O75116 | purified ROCK2, Kinase-Glo ATP depletion luminescence | 60,000 tested, 0.35% active;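 active = inhibition above the screen-wide mean inhibition plus 3 SD, cut at about 18% in these data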;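 note: plate controls were DMSO wells for no effect and Y-27632 control wells after no-enzyme background subtraction for full effect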
RORa activator = activators of orphan receptor RORA, primary screen, cell-based, luminescence; Nuclear receptor ROR-alpha (Homo sapiens), P35398; CHO-K1 Gal4-RORA LBD luciferase reporter; percent increase over mock-subtracted basal signal; activation, % at 10 µM; 65,000 tested, 1.5% active; AID 560, 2006;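 active = activation above the mean of all tested compounds plus 3 SD, cut at about 49% in these data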;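 note: 0% = DMSO-treated RORA cells and 100% = added signal equal to DMSO minus mock-transfected cells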
mHtt clearance = clearance of mutant huntingtin inclusions, primary screen, imaging, HeLa Exon1htt(103Q)mCFP, confocal imaging. aggregate imaging; zero = plate's median compound well. 47,000 tested, 0.42% active. inhibition, % at 1.5 µM;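 active = inhibition of aggregate fluorescence above about 70%, also judged a hit by eye on the cell image, limit read from the data, passing the limit was not always enough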;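 note: cells exposed to compound for three days before fixation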
JNK3 inh = JNK3 kinase activity inhibitors, primary screen, biochemical, human, purified enzyme; Mitogen-activated protein kinase 10 (Homo sapiens), P53779; HTS; inhibition, % at 8 µM; 60,000 tested, 0.61% active; AID 746, 2007; in the data active = inhibition above about 17%;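 note: 0% = DMSO and 100% = reference inhibitor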
* marks the source's active call; other numbers are inactive results; . = no result given. Rows were chosen to be rich in hits. Some 2.9% of all compounds tested hit in one or more screens of this group.

SMILES	PKA kinase inh	SF-1 act	ROCK2 inh	RORa activator	mHtt clearance	JNK3 inh
CCOC(=O)CC(Nc1nc(N2CCOCC2)nc(N2CCOCC2)n1)c1ccccc1Cl (stereo unspecified)	-1	6	-3	-11	-4	2
O=C1N/C(=C\c2ccccc2)c2ccccc21	8	63*	9	51*	-45	6
COc1ccc2[nH]c(=O)c(CN(Cc3ccccc3)Cc3nnnn3CC3CCCO3)cc2c1 (stereo unspecified)	-5	57*	-2	83*	.	-2
COc1ccc(NC(=O)NCCN2C(=O)C3C4C=CC(C4)C3C2=O)cc1 (stereo unspecified)	4	30	1	66*	13	6
O=C(NC1=NCCS1)c1ccncc1	2	4	7	25	-326	-3
Cc1cc(OCC(=O)Nn2cnnc2)ccc1Br	3	5	5	-8	.	-8
Cn1c(C(=O)Nc2ccc3c(c2)OCO3)cc2sccc21	0	79*	-1	38	15	-4
c1ccc(-c2ccccc2-c2nc(-c3cccnc3)no2)cc1	1	0	-4	-10	.	7
Cc1ccc(-c2nc(-c3cccnc3)no2)cc1	12	56*	16	11	9	7
CCCc1cc(C(=O)Nc2sc3c(c2C#N)CCC3)no1	3	22	9	26	82*	3
O=C(Nc1ccc2c(c1)OCO2)c1ccc(CN2CCOCC2)cc1	7	52*	2	49*	9	-3
O=C(NCc1ccc(F)cc1)c1cc2n(n1)C(C(F)(F)F)CC(C1CC1)N2 (stereo unspecified)	4	48	-5	64*	32	-3
c1ccc2sc(N3CN(CCN4CCOCC4)CN(c4nc5ccccc5s4)C3)nc2c1	10	4	4	-9	.	8
CC(C)(O)c1cc(=O)sc2nc3ccccc3n12	4	53*	.	71*	-61	.
CCCCSc1ccc(NC(=O)c2cccnc2)cc1	.	.	.	.	31	.
c1csc(-c2nc3nc4ccccc4nc3n2Cc2ccc3c(c2)OCO3)c1	5	63*	2	43	12	6
COc1ccc(CC(=O)Nc2ccc(-c3noc(-c4cccc(OC)c4)n3)cc2)cc1	2	-24	6	15	-85	-10
O=C(CSc1nnc(-c2ccccc2Cl)o1)N1CCCCC1	7	20	1	65*	.	-3
O=C(Nc1ccc2c(c1)OCO2)c1cc(C2CC2)on1	10	49	4	60*	.	0
O=C(OCc1nc2ccccc2s1)C1CCN(C2=NS(=O)(=O)c3ccccc32)CC1	6	53*	5	26	-79	7
Oc1ccc(-c2nnc(-c3ccc(O)cc3)nn2)cc1	-2	11	3	41	3	8
CN=Cc1sc2ccccc2c1O	-7	8	-6	3	1	-5
CCC1CCCCN1C(=O)CSc1nnc(-c2ccc3c(c2)OCCO3)o1 (stereo unspecified)	-1	-26	-3	3	-118	-4
Clc1ccc(-n2ncc3c(NCCCn4ccnc4)ncnc32)cc1	7	47	9	12	.	1
O=C(CSc1nc2ccsc2c(=O)n1Cc1ccccc1)NCc1ccco1	6	-10	.	13	-1	.
SMILES	PKA kinase inh	SF-1 act	ROCK2 inh	RORa activator	mHtt clearance	JNK3 inh
COCCCNC(=O)CN1CCN(Cc2ccc(Cl)cc2)C1=O	.	.	.	.	-5	.
CCOc1ccc(C(=O)Nc2ccc(Cl)cn2)cc1Cl	-8	49	-2	86*	54	6
CCOC(=O)N1CCC(N2C(=O)c3ccc(C(=O)NC4CCCCCC4)cc3C2=O)CC1	2	10	4	-14	.	0
FC(F)(F)Oc1ccc(Nc2nc3ccccc3o2)cc1	4	39	2	71*	.	0
Cc1noc(C)c1C(=O)Nc1sc2c(c1C(N)=O)CCCCC2	4	14	1	-18	-58	-2
Cc1cc2c(C)nc(-c3ccccc3)nc2o1	-2	58*	1	60*	.	-4
c1ccc2c(c1)oc1c(N3CCN(Cc4ccc5c(c4)OCO5)CC3)ncnc12	11	-1	10	4	-80	-6
COc1ccc(-c2noc(-c3ccc(Cl)cc3)n2)cc1	-11	28	-13	49*	.	-5
CCOC(=O)N1CCN(C(=O)CCSc2ccccc2)CC1	-2	48	.	45	.	.
COC(=O)c1cc(OC)c(OC)cc1NC(=S)N1CCN(c2ccccc2)CC1	.	.	.	.	-29	.
O=C(Nc1ccncc1)c1ccc(F)cc1	.	.	.	.	-17	.
CCOC(=O)CSc1nc2ccccc2c(=O)n1CCCCCC(=O)NCc1ccco1	8	-1	-2	-7	.	23*
CCN1C(=C2C(=O)c3ccccc3C2=O)C=Cc2ccccc21	.	.	.	.	-4	.
COc1cc(Cl)c(C)cc1NC(=O)CSc1nnc(-c2ccccn2)n1Cc1ccco1	11	-2	5	-2	.	4
COC(=O)CSc1nc(NC#N)nc(NC(C)C)n1	.	.	.	.	34	.
COc1ccc(NC(=O)c2ccc(COc3ccccc3Br)o2)cc1OC	15	9	5	28	.	6
COc1cccc(-c2nc(-c3ccc(NC(=O)c4cccnc4)cc3)no2)c1	6	55*	2	51*	34	-4
COc1cc(C(=O)NCc2cn3cccc(C)c3n2)cc(OC)c1OC	-4	14	1	4	-1	-2
OCc1cn(-c2ccccc2)nc1-c1ccc2c(c1)OCCO2	3	43	2	73*	.	1
Cc1ccc(S(=O)(=O)NCCCOC(=O)Nc2ccncc2)cc1	18	15	23*	13	14	-1
CC(=O)c1ccc(NC(=O)c2noc3c2CCCCC3)cc1	3	32	5	50*	-53	4
CCOc1ccc(-n2c(C)nc3c(cnn3-c3ccc(Cl)cc3)c2=O)cc1	1	-17	-1	-13	36	0
COC(=O)c1sccc1NC(=O)c1cccnc1	6	1	8	-14	-20	16
CCc1nnc(NC(=O)CSc2nc(C)c3c(c2C#N)CCCC3)s1	2	55*	7	-9	-24	-1
CCCc1cc(C(=O)NC2CCCC2)no1	3	29	5	61*	-15	0
Nc1c(C(=O)NCc2ccco2)nnn1Cc1ccccc1	6	-1	.	-28	.	.
Cn1cccc1C(=O)OCc1cc(Cl)cc2c1OCOC2	15	60*	2	24	3	5
O=C(NCC1CCCO1)c1cccs1 (stereo unspecified)	4	10	4	-1	.	-1
